The values below come from paper PMC3911823 (The FEBS journal, 2011).

For one data set, the target named is T1, P450 2B4 E474D (Oryctolagus cuniculus, UniProt P00178, E474D).
T1 sequence (P00178 with tags, fused parts or gaps E474D limits assumed): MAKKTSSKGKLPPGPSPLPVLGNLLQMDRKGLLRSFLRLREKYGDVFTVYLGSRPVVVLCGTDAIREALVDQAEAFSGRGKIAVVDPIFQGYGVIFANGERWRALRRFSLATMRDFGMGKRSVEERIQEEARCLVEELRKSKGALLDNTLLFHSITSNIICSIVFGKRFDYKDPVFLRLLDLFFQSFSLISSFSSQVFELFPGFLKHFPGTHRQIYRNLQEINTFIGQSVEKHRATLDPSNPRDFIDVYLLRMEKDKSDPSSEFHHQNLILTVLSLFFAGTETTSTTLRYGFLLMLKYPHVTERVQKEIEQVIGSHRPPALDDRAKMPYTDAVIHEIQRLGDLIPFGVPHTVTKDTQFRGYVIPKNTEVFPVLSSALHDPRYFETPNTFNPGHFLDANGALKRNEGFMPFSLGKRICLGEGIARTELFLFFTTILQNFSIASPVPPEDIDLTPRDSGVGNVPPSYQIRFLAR
Type of data set: biochemical, rabbit (Oryctolagus cuniculus).

In another data set the target is T2, P450 2B4 E474Q (Oryctolagus cuniculus, UniProt P00178, E474Q).
T2 sequence (P00178 with tags, fused parts or gaps E474Q limits assumed): T1 sequence (P00178 with tags, fused parts or gaps E474D limits assumed) with D455Q
In kind it is biochemical, rabbit (Oryctolagus cuniculus).

The target in another data set is T3, P450 2B4 wild type (Oryctolagus cuniculus, UniProt P00178).
T3 sequence (P00178 with tags, fused parts or gaps limits assumed): T1 sequence (P00178 with tags, fused parts or gaps E474D limits assumed) with D455E
Type of data set: biochemical, rabbit (Oryctolagus cuniculus). As to conditions: 2B4 WT.

Another data set has as its target T4, P450 2B4 H172A (Oryctolagus cuniculus, UniProt P00178, H172A).
T4 sequence (P00178 with tags, fused parts or gaps H172A limits assumed): T1 sequence (P00178 with tags, fused parts or gaps E474D limits assumed) with H153A, D455E
Put plainly: Inhibition of 7-EFC O-deethylation by imidazole inhibitors. In kind it is biochemical, rabbit (Oryctolagus cuniculus).

Another data set addresses T5, P450 2B4 H172F (Oryctolagus cuniculus, UniProt P00178, H172F).
T5 sequence (P00178 with tags, fused parts or gaps H172F limits assumed): T1 sequence (P00178 with tags, fused parts or gaps E474D limits assumed) with H153F, D455E
Put plainly: Spectral binding titration of imidazole ligands. Details: species or system rabbit (Oryctolagus cuniculus). As to conditions: 2B4 H172F versus wild type. In outline: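 Protein was the His-tagged 2B4dH construct (single mutants or wild type), expressed in TOPP3 cells and Ni-NTA purified. Spectra 350–700 nm recorded after serial 5 μl additions of 100 μM 4-CPI or bifonazole. Ks came from a tight-binding equation fit, and the 4-CPI/bifonazole Ks ratio was calculated.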

Molecules are shown by their SMILES. Where a chain is given by its changes, count along the chain named.

For the molecule `O=c1ccc2nc3ccc(OCc4ccccc4)cc3oc-2c1` [7-BR, 7-benzyloxyresorufin], the “decrease (change) in kcat versus wild type” value was ~ 2.5 fold at P450 2B4 E474D and ~ 4.5 fold on P450 2B4 E474Q. For the same molecule, the catalytic constant (kcat) – broadly, the maximal rate divided by the concentration of active sites – is 0.0517 ± 0.0033 s⁻¹ on P450 2B4 E474D, 0.0283 ± 0.005 s⁻¹ at P450 2B4 E474Q and 0.127 ± 0.005 s⁻¹ on P450 2B4 wild type (substrate O-dealkylation). Moreover, the kcat/S50 is listed as 0.5 on P450 2B4 E474D, 0.35 on P450 2B4 E474Q and 3.3 at P450 2B4 wild type. Also, the results for the S50 at P450 2B4 E474D (Hill equation), on P450 2B4 E474Q (Hill equation) and on P450 2B4 wild type (Hill equation) were 6.2 ± 0.7 µM, 4.8 ± 0.5 µM and 2.3 ± 0.5 µM, respectively.
As to `Clc1ccc(-c2c[nH]cn2)cc1` [4-CPI, 4-(4-chlorophenyl)imidazole], the IC50 (as a rule, the concentration that inhibits the measured activity by half) on P450 2B4 H172A was determined as 0.31 µM. The “Ratio 4-CPI IC50/Bifonazole IC50” value at P450 2B4 H172A (2B4 H172A, 50 μM 7-EFC as substrate) is 0.53. The “change in the ratio of 4-CPI Ks to bifonazole Ks” value on P450 2B4 H172F is given as “greater than 9 fold”.
